# Source: ChEMBL document CHEMBL1155077, “Kinesin spindle protein (KSP) inhibitors. 9. Discovery of (2S)-4-(2,5-difluorophenyl)-n-[(3R,4S)-3-fluoro-1-methylpiperidin-4-yl]-2-(hydroxymethyl)-N-methyl-2-phenyl-2,5-dihydro-1H-pyrrole-1-carboxamide (MK-0731) for the treatment of taxane-refractory cancer” (J Med Chem, 2008)
# The source made the active and inactive calls.
# Assays:
# [1] = biological target: Centromere-associated protein E (Homo sapiens, UniProt Q02224); experiment: Inhibition of cloned human CENP-E
# [2] = Volume of distribution at steady state in dog at 0.4 mg/kg, iv; assay type: ADME, organism-based, Canis lupus familiaris; parameters: dose 0.4 mg/kg, route intravenous; settings: in vivo, read-out: Vdss
# [3] = Volume of distribution at steady state in rhesus monkey at 0.4 mg/kg, iv; assay type: ADME, organism-based, Macaca mulatta; parameters: dose 0.4 mg/kg, route intravenous; settings: in vivo, read-out: Vdss
# [4] = Clearance in rat at 1 mg/kg, iv; assay type: ADME, organism-based; parameters: dose 1 mg/kg, route intravenous; settings: in vivo
# [5] = Aqueous solubility at pH 4.3; assay type: physicochemical; settings: aqueous solution
# [6] = biological target: Kinesin-like protein KIF14 (Homo sapiens, UniProt Q15058); experiment: Inhibition of cloned human Kif14
# [7] = Half life in rhesus monkey at 0.4 mg/kg, iv; assay type: ADME, organism-based, Macaca mulatta; parameters: dose 0.4 mg/kg, route intravenous; settings: in vivo
# [8] = Toxicity in human A2780 cells xenografted clr:NU/NU-nuBR mouse assessed as maximum tolerated dose; assay type: organism-based; settings: in vivo
# Procedure, shortened: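 Maximum tolerated dose was set in protocols in naive mice that varied dose, vehicle and frequency, with survival as the end point and peripheral blood counts tracked. The schedule was sc injection every 4 days × 3 in saline acidified to pH 4.0, 100 µL per dose.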
# [9] = test system: Rattus norvegicus; experiment: Acute toxicity in rat at 15 mg/kg, iv; assay type: organism-based; parameters: dose 15 mg/kg, route intravenous; settings: in vivo
# [10] = test system: A2780; experiment: Induction of mitotic arrest in human A2780 cells […] clr:NU/NU-nuBR mouse assessed as minimum plasma concentration required to induce maximum mitotic arrest after 22 hrs; assay type: functional
# [11] = Clearance in rhesus monkey at 0.4 mg/kg, iv; assay type: ADME, organism-based, Macaca mulatta; parameters: dose 0.4 mg/kg, route intravenous; settings: in vivo
# [12] = Dissociation constant, pKa by Sirius GLpKa titrator; assay type: physicochemical
# Procedure, shortened: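 Potentiometric pKa measured on a Sirius GLpKa titrator; mean of n = 3 determinations unless marked as a single determination.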
# [13] = biological target: T1, Kinesin heavy chain isoform 5A (Homo sapiens, UniProt Q12840); experiment: Inhibition of cloned human nKHC
# T1 sequence (Q12840 whole entry): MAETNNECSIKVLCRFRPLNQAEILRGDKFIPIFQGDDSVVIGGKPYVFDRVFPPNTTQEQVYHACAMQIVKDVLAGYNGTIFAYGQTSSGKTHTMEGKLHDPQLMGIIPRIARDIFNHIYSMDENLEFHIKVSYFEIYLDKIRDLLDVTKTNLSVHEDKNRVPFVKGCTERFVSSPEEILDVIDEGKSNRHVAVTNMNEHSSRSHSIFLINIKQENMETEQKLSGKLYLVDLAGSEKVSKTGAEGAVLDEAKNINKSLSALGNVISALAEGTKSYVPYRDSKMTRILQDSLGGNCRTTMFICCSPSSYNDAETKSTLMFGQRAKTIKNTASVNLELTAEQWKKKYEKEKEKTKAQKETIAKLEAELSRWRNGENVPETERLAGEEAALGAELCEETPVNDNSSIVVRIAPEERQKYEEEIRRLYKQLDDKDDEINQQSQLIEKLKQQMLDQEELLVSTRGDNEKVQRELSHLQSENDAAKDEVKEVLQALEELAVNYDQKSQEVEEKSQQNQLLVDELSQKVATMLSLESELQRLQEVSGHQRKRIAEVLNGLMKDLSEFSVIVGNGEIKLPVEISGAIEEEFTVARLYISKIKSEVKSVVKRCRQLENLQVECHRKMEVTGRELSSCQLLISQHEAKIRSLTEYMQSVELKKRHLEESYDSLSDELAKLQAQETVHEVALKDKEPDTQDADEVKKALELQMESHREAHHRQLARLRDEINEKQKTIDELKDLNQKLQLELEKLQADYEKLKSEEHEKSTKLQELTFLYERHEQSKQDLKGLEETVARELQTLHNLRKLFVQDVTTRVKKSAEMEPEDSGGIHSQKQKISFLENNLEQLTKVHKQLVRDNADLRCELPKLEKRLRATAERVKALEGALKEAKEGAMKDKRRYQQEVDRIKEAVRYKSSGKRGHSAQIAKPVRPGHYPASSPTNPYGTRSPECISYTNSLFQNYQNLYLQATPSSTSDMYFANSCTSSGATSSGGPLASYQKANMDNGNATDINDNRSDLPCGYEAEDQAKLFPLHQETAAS
# [14] = Ratio of IC50 for induction of mitotic arrest in human […] to IC50 for induction of mitotic arrest in […] human KB-V-1 cells; assay type: functional
# Procedure, shortened: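 Phospho-nucleolin mitotic-arrest assay in parental KB-3-1 and MDR1-overexpressing KB-V-1 cells (>500-fold higher MDR1 mRNA). Cells were treated in triplicate for 16 h across 10 000 to 0.1 nM (11-point, half-log series; 0.1% DMSO final). Total nucleolin was bead-captured from lysates and phospho-nucleolin detected by TG3 antibody plus a ruthenium-labelled secondary. Ratio = IC50 (KB-V-1) / IC50 (KB-3-1).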
# [15] = Clearance in dog at 0.4 mg/kg, iv; assay type: ADME, organism-based, Canis lupus familiaris; parameters: dose 0.4 mg/kg, route intravenous; settings: in vivo
# [16] = Volume of distribution at steady state in rat at 1 mg/kg, iv; assay type: ADME, organism-based; parameters: dose 1 mg/kg, route intravenous; settings: in vivo, read-out: Vdss
# [17] = test system: A2780; experiment: Inhibition of tumor growth in human A2780 cells xenografted clr:NU/NU-nuBR mouse assessed as change in tumor volume at 100 mg/kg, sc administered q4d x 3 dosing schedule
# [18] = Half life in dog at 0.4 mg/kg, iv; assay type: ADME, organism-based, Canis lupus familiaris; parameters: dose 0.4 mg/kg, route intravenous; settings: in vivo
# [19] = biological target: Kinesin-like protein KIF1B (Homo sapiens, UniProt O60333); experiment: Inhibition of cloned human Kif1B
# [20] = Inhibition of human KSP in presence of 30% mouse serum
# Procedure, shortened: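 KSP ATPase assay as the primary one (0.25 nM KSP motor domain, microtubules, 1 mM ATP, pH 6.8, 3 h at RT, quinaldine red phosphate read-out), run with 30% mouse serum dialysed against reaction buffer (12-14 kDa cutoff). Mean of at least 3 experiments unless noted.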
# Chain of Kinesin-like protein KIF14 (Q15058 whole entry): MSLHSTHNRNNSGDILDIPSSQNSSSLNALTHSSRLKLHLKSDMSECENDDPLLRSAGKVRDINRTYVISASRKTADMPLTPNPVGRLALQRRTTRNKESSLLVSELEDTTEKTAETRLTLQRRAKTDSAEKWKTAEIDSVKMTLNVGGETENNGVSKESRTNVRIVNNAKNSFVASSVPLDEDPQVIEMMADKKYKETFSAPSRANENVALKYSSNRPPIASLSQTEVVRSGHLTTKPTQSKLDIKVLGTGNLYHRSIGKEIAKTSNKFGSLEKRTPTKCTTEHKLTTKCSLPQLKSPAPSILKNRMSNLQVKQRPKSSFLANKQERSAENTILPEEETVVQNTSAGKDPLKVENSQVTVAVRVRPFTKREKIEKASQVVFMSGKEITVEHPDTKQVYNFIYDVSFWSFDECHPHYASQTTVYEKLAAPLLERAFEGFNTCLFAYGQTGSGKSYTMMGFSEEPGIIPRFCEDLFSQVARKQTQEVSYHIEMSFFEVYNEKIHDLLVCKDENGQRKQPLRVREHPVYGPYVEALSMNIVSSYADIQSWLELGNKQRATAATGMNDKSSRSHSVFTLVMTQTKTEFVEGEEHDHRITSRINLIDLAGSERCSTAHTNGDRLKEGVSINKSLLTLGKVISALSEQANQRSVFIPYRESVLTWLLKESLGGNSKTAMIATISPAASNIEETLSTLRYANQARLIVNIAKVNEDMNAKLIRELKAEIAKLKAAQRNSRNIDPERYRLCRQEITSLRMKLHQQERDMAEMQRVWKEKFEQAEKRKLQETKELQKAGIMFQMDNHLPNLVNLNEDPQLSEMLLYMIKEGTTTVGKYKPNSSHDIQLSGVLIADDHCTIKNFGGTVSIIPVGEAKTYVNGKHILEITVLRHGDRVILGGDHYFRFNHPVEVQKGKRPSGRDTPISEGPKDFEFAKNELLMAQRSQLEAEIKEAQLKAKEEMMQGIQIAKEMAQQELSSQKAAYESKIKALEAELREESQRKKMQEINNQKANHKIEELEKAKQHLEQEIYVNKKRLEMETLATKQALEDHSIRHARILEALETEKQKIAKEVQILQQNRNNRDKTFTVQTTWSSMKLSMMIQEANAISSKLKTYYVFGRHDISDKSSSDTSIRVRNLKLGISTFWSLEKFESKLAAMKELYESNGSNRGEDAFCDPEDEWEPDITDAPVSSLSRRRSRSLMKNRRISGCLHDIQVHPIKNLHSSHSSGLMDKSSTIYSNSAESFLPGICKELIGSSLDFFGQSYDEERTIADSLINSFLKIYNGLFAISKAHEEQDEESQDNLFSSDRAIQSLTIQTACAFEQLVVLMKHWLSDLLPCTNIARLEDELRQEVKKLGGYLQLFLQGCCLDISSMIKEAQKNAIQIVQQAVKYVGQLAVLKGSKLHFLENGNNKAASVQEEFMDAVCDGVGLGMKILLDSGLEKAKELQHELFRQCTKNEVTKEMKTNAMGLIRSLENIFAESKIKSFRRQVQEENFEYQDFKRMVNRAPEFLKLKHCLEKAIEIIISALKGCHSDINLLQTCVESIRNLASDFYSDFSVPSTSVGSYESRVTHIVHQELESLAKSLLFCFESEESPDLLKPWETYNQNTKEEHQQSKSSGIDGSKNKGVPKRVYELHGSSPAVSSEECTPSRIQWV
# Chain of Centromere-associated protein E (Q02224 whole entry): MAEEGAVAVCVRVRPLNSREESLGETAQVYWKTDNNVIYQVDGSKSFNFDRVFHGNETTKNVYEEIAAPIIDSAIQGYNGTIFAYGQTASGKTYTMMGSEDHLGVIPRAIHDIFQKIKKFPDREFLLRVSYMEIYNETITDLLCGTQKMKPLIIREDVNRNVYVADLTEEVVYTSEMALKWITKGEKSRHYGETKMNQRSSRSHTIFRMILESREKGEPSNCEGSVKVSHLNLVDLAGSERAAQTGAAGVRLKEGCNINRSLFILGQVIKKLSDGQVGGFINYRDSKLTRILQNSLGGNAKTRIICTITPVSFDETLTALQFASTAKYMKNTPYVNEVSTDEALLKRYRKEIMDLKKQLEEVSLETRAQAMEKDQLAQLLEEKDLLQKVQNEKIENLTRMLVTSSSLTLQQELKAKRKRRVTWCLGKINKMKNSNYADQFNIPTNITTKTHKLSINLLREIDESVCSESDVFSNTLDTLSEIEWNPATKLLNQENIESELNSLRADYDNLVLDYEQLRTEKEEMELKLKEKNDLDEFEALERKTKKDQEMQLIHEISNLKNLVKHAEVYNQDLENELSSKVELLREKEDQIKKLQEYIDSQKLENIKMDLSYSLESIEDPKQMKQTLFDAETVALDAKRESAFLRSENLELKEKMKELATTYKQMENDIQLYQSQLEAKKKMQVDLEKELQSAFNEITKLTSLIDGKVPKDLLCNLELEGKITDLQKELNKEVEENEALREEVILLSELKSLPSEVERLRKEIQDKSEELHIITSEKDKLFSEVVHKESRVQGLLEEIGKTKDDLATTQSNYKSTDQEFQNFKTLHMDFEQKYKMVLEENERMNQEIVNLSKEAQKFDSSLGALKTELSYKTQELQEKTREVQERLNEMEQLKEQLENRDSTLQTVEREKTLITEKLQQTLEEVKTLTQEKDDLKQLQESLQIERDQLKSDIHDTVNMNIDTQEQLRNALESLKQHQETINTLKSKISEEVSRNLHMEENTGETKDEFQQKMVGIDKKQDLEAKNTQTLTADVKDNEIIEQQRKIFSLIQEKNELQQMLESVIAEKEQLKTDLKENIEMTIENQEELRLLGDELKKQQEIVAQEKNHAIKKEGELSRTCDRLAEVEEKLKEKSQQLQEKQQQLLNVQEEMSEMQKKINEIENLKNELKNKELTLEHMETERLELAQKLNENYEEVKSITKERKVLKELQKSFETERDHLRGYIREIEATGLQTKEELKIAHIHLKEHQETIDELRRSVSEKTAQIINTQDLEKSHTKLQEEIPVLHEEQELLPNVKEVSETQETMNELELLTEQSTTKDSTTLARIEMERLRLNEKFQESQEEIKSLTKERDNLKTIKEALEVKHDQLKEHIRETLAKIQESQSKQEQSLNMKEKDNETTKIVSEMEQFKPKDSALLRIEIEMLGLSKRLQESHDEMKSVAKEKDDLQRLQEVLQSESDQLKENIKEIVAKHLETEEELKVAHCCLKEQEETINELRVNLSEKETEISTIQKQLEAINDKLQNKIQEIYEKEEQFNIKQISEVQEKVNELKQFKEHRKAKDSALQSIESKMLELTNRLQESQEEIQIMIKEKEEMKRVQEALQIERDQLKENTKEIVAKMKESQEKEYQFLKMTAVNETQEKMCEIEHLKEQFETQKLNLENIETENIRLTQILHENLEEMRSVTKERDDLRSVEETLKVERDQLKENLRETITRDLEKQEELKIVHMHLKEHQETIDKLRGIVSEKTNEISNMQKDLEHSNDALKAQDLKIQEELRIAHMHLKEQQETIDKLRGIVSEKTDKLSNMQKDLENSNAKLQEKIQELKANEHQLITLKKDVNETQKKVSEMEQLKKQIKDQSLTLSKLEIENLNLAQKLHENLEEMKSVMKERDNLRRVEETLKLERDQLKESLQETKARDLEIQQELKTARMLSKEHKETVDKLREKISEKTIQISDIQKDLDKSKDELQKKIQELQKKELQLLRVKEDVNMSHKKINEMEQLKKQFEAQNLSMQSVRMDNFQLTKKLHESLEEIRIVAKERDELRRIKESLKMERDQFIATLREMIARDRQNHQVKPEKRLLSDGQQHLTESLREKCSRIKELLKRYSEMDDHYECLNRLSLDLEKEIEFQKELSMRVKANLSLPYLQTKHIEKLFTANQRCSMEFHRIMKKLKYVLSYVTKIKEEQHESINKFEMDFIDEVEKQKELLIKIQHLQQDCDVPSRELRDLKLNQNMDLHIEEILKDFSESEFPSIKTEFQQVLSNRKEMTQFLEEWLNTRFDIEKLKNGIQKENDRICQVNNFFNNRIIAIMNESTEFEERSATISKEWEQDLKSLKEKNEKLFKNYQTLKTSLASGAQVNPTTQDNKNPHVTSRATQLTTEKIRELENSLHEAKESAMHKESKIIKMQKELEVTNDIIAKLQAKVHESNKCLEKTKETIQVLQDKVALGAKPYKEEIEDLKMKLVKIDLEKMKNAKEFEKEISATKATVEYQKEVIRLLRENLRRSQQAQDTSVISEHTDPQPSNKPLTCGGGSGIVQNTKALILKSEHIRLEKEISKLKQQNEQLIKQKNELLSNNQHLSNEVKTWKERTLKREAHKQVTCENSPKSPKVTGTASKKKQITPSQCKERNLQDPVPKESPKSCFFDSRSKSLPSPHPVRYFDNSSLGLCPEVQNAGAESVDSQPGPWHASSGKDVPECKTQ
smiles,measurement,setting,value
CN1CC[C@H](N(C)C(=O)N2CC(c3cc(F)ccc3F)=C[C@@]2(CO)c2ccccc2)[C@H](F)C1,IC50,[1],> 50 µM
same,Vd,[2],1.6 L/kg
same,Vd,[3],2.3 L/kg
same,clearance,[4],4 L/h/kg
same,solubility,[5],> 50 mg/mL
same,IC50,[6],> 50 µM
same,half-life,[7],1 h
same,MTD,[8],100 mg/kg
same,Activity,[9],Non-toxic
same,EC90,[10],0.094 µM
same,clearance,[11],1.39 L/h/kg
same,pKa,[12],7.6
same,IC50,[13],> 50 µM
same,Ratio,[14],4.5
same,clearance,[15],0.906 L/h/kg
same,Vd,[16],3 L/kg
same,Activity,[17],Active
same,half-life,[18],2 h
same,IC50,[19],> 50 µM
same,IC50,[20],0.0291 µM
